ASAP1 inh = ASAP1 ArfGAP inhibition. ASAP1-stimulated ARF1 GTP hydrolysis, GDP FP detection. AID 624377. hit rate 0.19% among 360,000. Q9ULH1. inhibition, % at 16.5 µM; in the data active = inhibition above about 25%;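 also: 0% = vehicle with enzyme and substrate and 100% = no enzyme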
Target sequence (Q9ULH1 325-724 limits assumed): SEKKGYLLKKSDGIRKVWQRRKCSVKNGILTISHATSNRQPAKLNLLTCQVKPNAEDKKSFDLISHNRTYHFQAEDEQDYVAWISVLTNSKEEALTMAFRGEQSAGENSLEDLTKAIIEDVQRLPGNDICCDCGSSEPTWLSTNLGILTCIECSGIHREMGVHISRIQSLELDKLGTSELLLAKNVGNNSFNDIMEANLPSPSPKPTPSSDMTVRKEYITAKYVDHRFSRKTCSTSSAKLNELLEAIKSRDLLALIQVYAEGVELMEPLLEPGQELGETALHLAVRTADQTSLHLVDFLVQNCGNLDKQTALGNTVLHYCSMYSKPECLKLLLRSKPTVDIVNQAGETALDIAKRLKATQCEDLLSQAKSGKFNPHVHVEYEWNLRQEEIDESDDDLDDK
HNF4A DNA FP = change in binding of human HNF4 alpha to DNA; activity change, % at 10 µM; hit rate 0.3% among 360,000; P41235; HNF4a-FITC DNA binding, fluorescence polarization, 1 h; in the data active = activity change above about 30%, passing the limit was not always enough
CSN inh = CSN deneddylation inhibition | hit rate 0.38% among 360,000 | Purified CSN, SCF-Nedd8-OG deneddylation, fluorescence polarization | inhibition, % at 12.5 µM;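 active = pattern-corrected inhibition above about 35%, with an unprinted fluorescence ratio check between 0.5 and 1.5, limit read from the data, passing the limit was not always enough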;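 also: 0% = enzyme with substrate and 100% = substrate without enzyme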
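Assay system: Purified human Csn5 enzyme expressed in HEK293T cells | Amount: Enzyme 0.24 nM | Measured by: Fluorescence polarization readout | Medium: Tris/NaCl/DTT buffer, pH 7.5 | Compound dosing: One concentration, 12.5 µM, 0.25% DMSO | Times: 90 min incubation of compound, enzyme and substrate at room temperature | Control set: no-enzyme wells high, enzyme-with-substrate wells low | Read-out: % inhibition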
ARFGAP1 inhibitor = rat ARFGAP1 inhibition | Q62848 | Arfgap1-stimulated ARF1 GTP hydrolysis, GDP FP detection | inhibition, % at 16.5 µM | hit rate 0.26% among 360,000;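 active = inhibition above a per-plate limit, mean inhibition of low control wells plus 3 SD, cut at about 25% in these data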;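 also: 0% = DMSO wells with enzyme and 100% = wells lacking Arfgap1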
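system = rat Arfgap1 catalytic domain, aa 1-136 | technique = FP, GDP Alexa 633 tracer displaced from anti-GDP antibody, 620/688 nm | compound = one concentration, 16.5 µM, DMSO 1.26% | medium = HEPES-based buffer, pH 7.5 | timing = compound-enzyme preincubation 20 min, reaction 120 min, detection 60 min, 25 °C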
An asterisk follows results filed as active; · = no result shown. Hits are enriched below; roughly 0.95% of the tested compounds scored in any of these assays.

SMILES	ASAP1 inh	HNF4A DNA FP	CSN inh	ARFGAP1 inhibitor
COc1cc([N+](=O)[O-])ccc1-c1ccc(/C=N/NC(N)=O)o1	-1	87*	43*	4
CCOC(=O)N1CCN(C(=O)C[C@H]2C[C@@]3(C(=O)OC)C(=C[C@H](C(C)(C)C)O[C@@H]3C)N(Cc3ccccc3)C2=O)CC1	4	·	·	-2
CCN(CC)c1ccc(/C=C(\C#N)c2ccccn2)cc1	·	89*	35	·
COc1ccc(C2=NOC(Cn3nc(-c4ccccc4)cc3C(=O)NCc3ccc(C)cc3)C2)cc1 (stereo not drawn)	2	8	35*	-5
Cc1ccc(Sc2ccc(N)cn2)cc1	0	5	45*	-10
COc1cccc2cc(C(C)=O)c(=O)oc12	-13	1	2	1
COc1ccc(C)cc1N(CC(=O)N1CCCC1)S(C)(=O)=O	-4	9	70*	-7
CC1Cc2ccccc2N1S(=O)(=O)c1cnc[nH]1 (stereo not drawn)	-10	6	-4	0
O=C(O)CCC(=O)Nc1cccc(C(=O)Nc2ccc(Br)cc2)c1	-5	80*	-4	2
CC(C)NC(=O)C(=O)Nc1cc2c3c(c1)CCC(=O)N3CCC2	-7	4	-1	3
Cc1ccc(C2CC(=O)N3CN(c4ccc(Br)cc4)CSC3=C2C#N)o1 (stereo not drawn)	7	-11	35*	-1
CN(Cc1ccccc1)S(=O)(=O)c1ccc(Cl)nc1	7	-2	40*	7
COc1cc(/C=C2/C(=N)N3C(=NC2=O)SN=C3S(=O)(=O)C(C)C)ccc1OC(=O)c1ccco1	1	35	19	-3
C=CCn1cnc2c(c1=O)c1nc3ccccc3nc1n2/N=C/c1cccc(OC)c1OC	4	2	59*	2
Cc1ccc(-c2csc3nc(-c4ccncc4)[nH]c(=O)c23)cc1	-22	77*	44*	-10
CC(=O)C1=C(O)C(=CC=Cc2ccccc2)OC1=O	-11	60*	9	-6
CCCCc1ccc(-c2csc(/C(C#N)=C/c3ccco3)n2)cc1	-4	5	24	7
CCN(CC)S(=O)(=O)c1cc(NC(=O)C(C)N2CCN(Cc3ccc4c(c3)OCO4)CC2)ccc1C (stereo not drawn)	-3	0	-1	3
CS(=O)(=O)N(CC(=O)N1CCOCC1)c1cccc(Cl)c1	-7	5	90*	5
O=C(N/N=C/c1ccc(Br)s1)c1ccccc1[N+](=O)[O-]	-12	3	6	-10
CC(C)NC(=O)C(=O)Nc1ccc2c(c1)N(S(=O)(=O)c1cccs1)CCC2	-1	1	3	11
O=c1cc(Nc2cccc(Br)c2)[nH]c(=O)[nH]1	3	1	-9	-6
Nc1ccn([C@@H]2O[C@H](C(=O)NCC(=O)N3CCOCC3)[C@@H](O)[C@H]2O)c(=O)n1	-7	·	·	-9
COc1ccc2cc1Oc1ccc(cc1)C[C@H]1c3c(cc(OC)c4c3Oc3c(ccc5c3[C@H](C2)N(C)CC5)O4)CCN1C	·	76*	0	·
CCOC(=O)[C@]12CCCC=C1N(Cc1cccc3ccccc13)C(=O)[C@H](CC(=O)NCC1CCCCC1)C2	-11	0	1	4
SMILES	ASAP1 inh	HNF4A DNA FP	CSN inh	ARFGAP1 inhibitor
C#CCN1C(=O)S/C(=C/c2cc(C)n(CC)c2C)C1=O	8	2	-4	6
CN(CCC#N)C(=O)COC(=O)c1c2c(nc3ccccc13)/C(=C/c1ccco1)CC2	-11	-11	45	-3
Cc1ccc(CNC(=O)c2cccc3c2C(=O)c2ccc(N4CCCCC4)cc2S3(=O)=O)cc1	4	38*	31	-6
Cc1cc(F)ccc1C(O)c1ncc(-c2cccc(F)c2)[nH]1 (stereo not drawn)	-7	2	0	-6
Cc1cc(C)c(S(=O)(=O)/N=C2/C=C(SCC(=O)O)C(=O)c3ccccc32)cc1C	·	38*	26	·
CCOC(=O)c1cccc(N/C=C/C(=O)c2ccc(OC)c(OC)c2)c1	2	1	92*	-3
COC(=O)C1=C(C)N(Cc2ccccc2C(F)(F)F)C(=NCc2cc(OC)c(OC)c(OC)c2)NC1c1cccc(C(F)(F)F)c1 (stereo not drawn)	6	·	·	-2
O=C(CSc1nc2c(cnn2-c2ccccc2)c(=O)[nH]1)c1ccc(Cl)cc1	-1	-40	88*	-13
S=c1[nH]ncn1/N=C/c1ccc(Br)cc1	-5	0	3	-7

Assay outcomes: PubChem BioAssay, several laboratories
